Source: PubChem BioAssay (several laboratories)
Compounds with a hit are over-represented: about 2.2% of the library has one in this group of screens.
BaF3 parental: parental Ba/F3 cell viability inhibition, counter-screen for JAK2V617F inhibitor project, murine pro-B, CellTiter-Glo luminescence; CellTiter-Glo ATP luminescence; inhibition, % at 5.6 µM; actives 1.1% (n = 220,000);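 active = inhibition above a per-campaign cutoff, the mean inhibition of all tested compounds plus 3 SD, cut at about 27% in these data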;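 also: 0% = DMSO wells and 100% = JAK Inhibitor I control wells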
MT stabilizer: microtubule stabilizers in HeLa cells, primary screen, imaging, high-content imaging; HeLa tubulin immunostaining HCS, 24 h; share of cells brighter than vehicle mean+2SD; actives 0.83% (n = 200,000); % tubulin-high responders, % at 10 µM; AID 2205, 2009;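 active = plate Z-score above 3 for both tubulin-high and condensed-nucleus cell shares, with cell loss under 80%, at 10 µM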;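 also: anti alpha tubulin signal scored within the nucleus-defined area of each cell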
IEC-6 cytotox: cytotoxicity in IEC-6 intestinal epithelial cells, primary screen, cytotoxicity control for KLF5 inhibitor project, cell-based, luminescence; IEC-6 cytotoxicity, luminescence viability; inhibition, % at 5 µM; actives 0.78% (n = 290,000);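 also: 0% = plate median of test compound wells and 100% = cytotoxic reference compound wells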
bCat nuc transl: modulators of beta-catenin nuclear translocation, primary screen, imaging, HeLa cells, immunofluorescence, high-content; actives 0.3% (n = 190,000); nuclear translocation activity, % at 5 µM;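 active = nuclear translocation activity above 50% at 5 µM, with a well cell count of 50 or more; inconclusive = wells under 50 cells across six images, flagged as toxic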;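 also: per-cell ratio of nuclear to cytoplasmic median beta-catenin stain intensity; plate controls were DMSO negative control for no effect and GSK-3 inhibitor IX positive control for full effect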
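Test system: HeLa cells, endogenous beta-catenin; Compound: single 5 µM dose plus 0.02–20 µM confirmation series; Times: compound exposure 24 h at 37°C; Signal: fluorescence imaging of beta-catenin antibody stain plus DAPI; Read-out: % activation, nuclear-to-cytoplasmic median beta-catenin signal ratio per cell.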
Ba/F3 V617F tox: reduced viability of JAK2V617F-dependent Ba/F3 cells, primary screen, JAK2V617F inhibitor project, cell-based, Ba/F3 EpoR-JAK2V617F, luminescence | ATP luminescence | actives 1.1% (n = 220,000) | AID 1446, 2008 | inhibition, % at 5.6 µM;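 active = inhibition above the campaign mean plus 3 SD over all tested compounds, cut at about 24% in these data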;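 also: cytokine-independent growth of Ba/F3 cells driven by EpoR plus mutant JAK2; 0% = DMSO-treated cells and 100% = JAK inhibitor I control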
APP transl inh: inhibitors of APP translation via 5'UTR reporter, primary screen, APP 5'UTR luciferase, SH-SY5Y cells; SH-SY5Y APP 5'UTR-luciferase reporter, luminescence; inhibition, % at 2 µM; actives 0.82% (n = 190,000); AID 1285, 2008;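 active = inhibition above a set limit, derived from the sample mean plus 3 SD, cut at about 45% in these data; inconclusive = one replicate passes the limit while the other fails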
IEC-6 tox confirm: cytotoxic compounds in IEC-6 epithelial cells, confirmation, cytotoxicity control, cell-based, luminescence; shares compounds with IEC-6 cytotox; IEC-6 rat intestinal epithelial viability; inhibition, % at 5 µM; actives 63% (n = 1,900); AID 1907, 2009;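 also: 0% = vehicle and 100% = reference cytotoxic drug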
Active calls of the source: *; u = inconclusive; x = no result shown. Rule as the data show it, unless noted: active = inhibition above about 22%; inactive = the rest.

SMILES	BaF3 parental	MT stabilizer	IEC-6 cytotox	bCat nuc transl	Ba/F3 V617F tox	APP transl inh	IEC-6 tox confirm
Cc1ccc(NC(=O)C2c3ccccc3Oc3ccccc32)nc1	13	1	46*	0	1	11	41*
Nc1nc(NCCCN2CCOCC2)nc(Nc2ccccc2F)c1[N+](=O)[O-]	1	x	-4	1	2	x	x
COc1ccc(OCc2cc(C(=O)NC3CCOC(C)(C)C3)no2)c2ccccc12 (centres undefined)	x	x	42*	x	x	x	1
Cc1ccc(C(C)C)c(OCC(=O)c2c(O)c3ccccc3oc2=O)c1	1	4	-6	x	-5	13	x
O=C(c1cc([N+](=O)[O-])ccc1N1CCOCC1)N1CCOCC1	5	5	2	0	3	-3	x
O=C(NCc1ccccn1)c1cc(-c2ccccc2)nc2ccccc12	9	2	8	3	-1	13	x
CCCCC(=O)NC(c1ccc(Cl)cc1)c1ccc2cccnc2c1O (centres undefined)	x	x	57*	x	x	x	68*
COc1ccc(/C=N/NC(=O)COc2ccccc2-c2ccccc2)cc1	76*	13	79*	142*	76*	96*	56*
Nc1c2ccccc2nc2ccccc12	36*	x	38*	4	61*	x	56*
Cc1ccc(N=Nc2ccc(O)c3ncccc23)cc1C	4	11	4	0	-1	27	x
CCn1ncc(C2=NOC(C(=O)NCc3ccc(Cl)cc3)C2)c1C (centres undefined)	11	13	83*	278*	21	49*	51*
CC(C)OCCCNC1=C(Cl)C(=O)c2ccccc2C1=O	2	x	51*	1	-5	x	-3
COc1ccc(-n2cc(CN3CCCC3)c(-c3cccc(F)c3)n2)cc1	1	3	8	0	-2	-5	x
CCCC(=O)N1CCN(c2ccc(NC(=O)c3ccc([N+](=O)[O-])o3)cc2)CC1	45*	11	90*	2	90*	70*	45*
COc1ccc(CCN=C(N)C(C)c2ccccc2)cc1OC (centres undefined)	-6	x	-9	1	-3	-6	x
O=C(NCc1cccnc1)/C(=C/c1ccc(-c2ccc(Cl)cc2)o1)S(=O)(=O)c1ccccc1	9	63	6	x	8	-10	x
CCCC(=O)NC(c1ccco1)c1cc(Cl)c2cccnc2c1O (centres undefined)	4	7	5	-3	7	4	x
Cc1ccccc1C(=O)/C(C#N)=N/Nc1c(C)n(C)n(-c2ccccc2)c1=O	8	3	38*	3	8	68*	36*
Cc1ccc(C)c(CSC2=NN3CCCC(=O)N=C3S2)c1	-1	x	-4	0	-2	x	x
O=[N+]([O-])c1c(Nc2cccc(O)c2)cc(Cl)c2nonc12	x	x	100*	x	x	x	29*
Cc1cc(C)c(S(=O)(=O)Nc2ccc3c4c(cccc24)CC3)c(C)c1	79*	15	89*	0	77*	95*	56*
C#CCNC(=O)C1=C[C@@H](C2CCCCC2)C[C@@H](OCCCCO)O1	4	2	-2	-1	-5	-8	x
C=CCNc1nc(-c2c(C)nc3ncccn23)cs1	x	x	1	x	x	x	x
CCOC(=O)CSc1nnc(NC(=O)c2ccc3c(c2)OCO3)s1	x	x	-1	x	x	x	x
O=C(Nc1ccc(N2CCCC2)c(Cl)c1)c1ccc([N+](=O)[O-])o1	-1	4	71*	1	75*	78*	36*
O=C(NNC(=O)C1CCN(Cc2ccc(Cl)c(Cl)c2)CC1)c1cccs1	5	1	-6	1	-1	4	x
O=C(NNC(=O)C12CC3CC(CC(C3)C1)C2)c1ccccn1	-2	x	22*	1	-4	x	39*
O=C(N/N=C/c1cccc(Oc2ccccc2)c1)c1ccccc1F	x	x	28*	x	x	x	21
Cc1c(Nc2cc(Cl)c3nonc3c2[N+](=O)[O-])c(=O)n(-c2ccccc2)n1C	103*	3	96*	x	95*	95*	9
